# Measured values from ChEMBL document CHEMBL1150929, “Synthesis and cytotoxic activity of pyranocoumarins of the seselin and xanthyletin series” (J Nat Prod, 1998).
# Calls of active or inactive are those of the source. No cut-off for these calls is given here.
# System: L1210
# Experiment: Cytotoxicity against mouse L1210 cells after 48 hrs by […] assay
# Type: functional, cell-based
# Conditions: L1210, 48 h
# Summary of the method: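 L1210 cells grown in RPMI 1640 plus 10% fetal calf serum, 2 mM L-glutamine, penicillin/streptomycin, 10 mM HEPES (pH 7.4); exposed 48 h to nine serial drug dilutions in triplicate; microculture tetrazolium read-out; IC50 = concentration halving optical density versus untreated controls; mean of 2 independent experiments.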
row,Compound,IC50
1,CC(=O)O[C@H]1c2c(ccc3ccc(=O)oc23)OC(C)(C)[C@H]1OC(C)=O (racemic),> 100 µM
2,CC(=O)O[C@H]1c2c(ccc3ccc(=O)oc23)OC(C)(C)[C@@H]1Br (racemic),60.3 µM
3,CC1(C)Oc2cc3oc(=O)ccc3cc2[C@@H](O)[C@@H]1Br (racemic),> 100 µM
4,CC(=O)O[C@@H]1c2cc3ccc(=O)oc3cc2OC(C)(C)[C@@H]1OC(C)=O (racemic),> 100 µM
5,CC1(C)Oc2cc3oc(=O)ccc3cc2[C@@H](O)[C@H]1O (racemic),> 100 µM
6,CC(=O)OC1CC(C)(C)Oc2cc3oc(=O)ccc3cc21 (racemic),5 µM
7,CC1(C)CC(OC(=O)c2ccccc2)c2c(ccc3ccc(=O)oc23)O1 (racemic),30.9 µM
8,CC1(C)CC(OC(=O)c2ccccc2)c2cc3ccc(=O)oc3cc2O1 (racemic),90.1 µM
9,CC1(C)CC(OC(=O)NCCCl)c2c(ccc3ccc(=O)oc23)O1 (racemic),67.2 µM
10,CC1(C)Oc2ccc3ccc(=O)oc3c2[C@H](OC(=O)c2ccccc2)[C@H]1Br (racemic),10.3 µM
11,CC1(C)Oc2ccc3ccc(=O)oc3c2[C@H](O)[C@@H]1O (racemic),> 100 µM
12,CC(=O)O[C@@H]1c2cc3ccc(=O)oc3cc2OC(C)(C)[C@H]1Br (racemic),> 100 µM
13,CC1(C)CC(O)c2cc3ccc(=O)oc3cc2O1 (racemic),6.5 µM
14,CC1(C)CC(O)c2c(ccc3ccc(=O)oc23)O1 (racemic),0.9 µM
15,CC(=O)OC1CC(C)(C)Oc2ccc3ccc(=O)oc3c21 (racemic),24.7 µM
16,CC1(C)Oc2ccc3ccc(=O)oc3c2[C@H](O)[C@H]1Br (racemic),> 100 µM
17,CC1(C)Oc2cc3oc(=O)ccc3cc2[C@@H](OC(=O)c2ccccc2)[C@@H]1Br (racemic),36.5 µM

# System: L1210
# Experiment: Cell cycle arrest in mouse L1210 cells by accumulation at G1 phase after 21 hrs by flow cytometry
# Type: functional, cell-based
# Conditions: not given
row,Compound,Activity
1,CC(=O)OC1CC(C)(C)Oc2cc3oc(=O)ccc3cc21 (racemic),inactive
2,CC1(C)CC(O)c2cc3ccc(=O)oc3cc2O1 (racemic),inactive
3,CC1(C)CC(O)c2c(ccc3ccc(=O)oc23)O1 (racemic),inactive
